Source: PubChem BioAssay (several laboratories)
MrgX1 PAM: human MrgX1 positive allosteric modulation, primary screen; 310,000 compounds, 0.63% hits; AID 588675; B-score at 10 µM; Q96LB2; MrgX1-HEK293, Fluo-4 calcium flux, FDSS; active compounds read high;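 active = plate-corrected calcium response at least 3 library SD above typical, normal starting fluorescence, not activating the receptor alone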;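 also: compound read alongside a low EC10 to EC30 dose of BAM8-22 agonist; peak minus trough fluorescence over baseline measured at the second addition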
Target sequence (Q96LB2 whole entry, looked up): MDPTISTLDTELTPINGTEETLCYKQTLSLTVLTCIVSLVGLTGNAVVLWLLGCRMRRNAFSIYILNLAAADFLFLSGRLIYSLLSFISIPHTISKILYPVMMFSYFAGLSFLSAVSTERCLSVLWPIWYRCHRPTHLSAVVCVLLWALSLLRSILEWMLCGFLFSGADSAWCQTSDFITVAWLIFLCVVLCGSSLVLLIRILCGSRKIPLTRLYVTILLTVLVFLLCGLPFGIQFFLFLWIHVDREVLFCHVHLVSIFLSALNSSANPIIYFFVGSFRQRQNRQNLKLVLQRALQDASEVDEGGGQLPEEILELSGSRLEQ
MrgX1 antagonist: human MrgX1 receptor antagonism, primary screen; MRGX1-HEK293 calcium flux, Fluo-4, BAM8-22 antagonism; active compounds read low; B-score at 10 µM; 310,000 compounds, 1.3% hits; AID 588676;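 active = calcium-response B-score plate-corrected more than 3 library SD below zero, starting fluorescence within 5 deviations, no agonist response on first addition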;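 also: peak minus trough fluorescence over baseline after final BAM8-22 challenge near maximal dose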
RGS4 act: potentiators or activators of RGS4. HEK293 M3R/inducible RGS4, carbachol calcium flux Fluo4; active compounds read low. B-score at 10 µM. 310,000 compounds, 0.92% hits;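 active = B-score of the integrated calcium signal more than 4 SD below the library mean, with starting fluorescence not abnormally high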;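 also: negative B-score means reduced calcium response which marks RGS4 activation or potentiation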
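Also added: carbachol at ECmax as muscarinic agonist stimulus; Assay system: HEK293 cells with stable M3R and inducible RGS4; Timing: overnight RGS4 induction, 30 min dye load 37 °C, 20 min compound RT; Measured by: Fluo4-AM (2 µM) calcium-flux fluorescence, kinetic read.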
MrgX1 ag: agonists of human MrgX1 receptor | Q96LB2 | MrgX1-HEK293 cells, Fluo-4 calcium fluorescence, agonist mode; active compounds read high | B-score at 10 µM | 310,000 compounds, 0.44% hits | AID 588627;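 active = calcium response B-score plate-corrected fluorescence ratio at least 3 library SD, with starting fluorescence B-score inside 5 SD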
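Assay system: stable human MrgX1 HEK293 cell line. Quantity: 15,000 cells per well. Schedule: cells plated overnight, dye loaded 0.5 h 37 °C, 0.5 h room temperature. Detection: Fluo-4 NW calcium-flux fluorescence, kinetic read. Read-out basis: peak-minus-minimum fluorescence over baseline, converted to B scores. Control set: positive and negative control wells on each plate.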
RGS4 block: inhibitors of human RGS4. 310,000 compounds, 0.45% hits. AID 463165. HEK293 M3R/RGS4 inducible, Fluo-4 calcium flux; active compounds read high; triggered by carbachol at its EC20. B-score at 10 µM;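 active = B-score, a plate-corrected calcium signal, over three deviations above library mean, with baseline fluorescence within five deviations of library mean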;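 also: RGS4 expression induced by doxycycline in cells with stable M3 receptor; B-score is computed from the integrated fluorescence ratio over baseline after carbachol; higher B-score means a larger calcium signal and so more RGS4 inhibition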
Target sequence (P49798 whole entry, looked up): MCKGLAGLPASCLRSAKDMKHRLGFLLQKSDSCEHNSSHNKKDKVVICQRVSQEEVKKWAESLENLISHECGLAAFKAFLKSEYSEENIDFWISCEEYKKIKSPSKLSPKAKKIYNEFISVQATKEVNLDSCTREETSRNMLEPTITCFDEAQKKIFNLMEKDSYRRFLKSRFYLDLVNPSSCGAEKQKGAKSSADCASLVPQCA
Hep lipid drop: modulators of hepatic lipid droplet formation; AML12 mouse hepatocytes, oleate lipid droplets, BODIPY imaging; inhibition, % at 6.5 µM; 240,000 compounds, 0.4% hits;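 active = lipid droplet intensity inhibited by at least 50%, with more than 500 cells counted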
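Test system: AML12 hepatocytes (mouse); reagent: oleate loading, 100 µM; dosing: one dose, 6.5 µM compound; incubation: overnight exposure; signal: fluorescence imaging, 20x objective, two fields per well; read-out basis: % inhibition of corrected integrated BODIPY droplet signal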
Active calls of the source: *; i = inactive; . = no result given. Rows were chosen to be rich in hits. Some 3.8% of all compounds tested hit in one or more screens of this group.

SMILES	MrgX1 PAM	MrgX1 antagonist	RGS4 act	MrgX1 ag	RGS4 block	Hep lipid drop
Cc1ccccc1CN1C(=O)CS/C1=N/N=C/c1ccco1	7.18*	i	i	i	i	-0.4
CN1CCN(C(=O)CN(C)S(=O)(=O)c2ccc3ccccc3c2)CC1	i	i	i	i	i	8.9
COc1cccc(C(=O)Nc2ccccc2F)c1	i	i	i	i	i	1.7
C=CCn1c(Sc2ncc([N+](=O)[O-])s2)n[nH]c1=O	i	-9.16*	-8.04*	i	i	0.2
CCOC(=O)c1c(NC(=O)CSc2nnc(-c3cccc(C)c3)n2CC)sc(C(C)=O)c1C	i	i	-6.96*	i	i	.
Cc1ccc(CSc2nnc(SCC(=O)N/N=C/c3ccc(C(=O)O)cc3)s2)cc1	i	-5.15*	i	i	i	2.0
Cc1ccc(C(=O)NC(=S)NNC(=O)COc2ccccc2C)cc1	i	i	-8.7*	i	i	14.1
CCOc1ccc(CCNC(=O)c2ccc3c(=O)[nH]c4c(C(=O)NC(C)C)sc(=S)n4c3c2)cc1	i	-9.2*	i	i	i	-0.3
CCN(CC)CCC/C(=N\O)C(O)(c1ccccc1)c1ccccc1	i	i	-10.4*	i	i	3.4
C/C(CCN1CCc2nc(-c3ccccc3)c(-c3ccccc3)cc2C1)=N\O[C@@H](C)c1cn([C@H](CO)Cc2ccccc2)nn1	i	i	-8.92*	i	i	-7.1
CC(C)(C)N(Cc1ccccc1)C(=O)c1ccc(Cl)cc1[N+](=O)[O-]	i	i	-9.96*	i	i	-39.8
O=C(O)CCCCCCC1C(=O)NC(=O)N1CCC(O)C1CCCCC1 (configuration not stated)	i	i	i	30.9*	i	-2.3
CN1CCN(c2ccc(NC(=O)c3ccc(Oc4ccccc4)cc3)cc2)CC1	i	i	-7.7*	i	i	-0.7
N=C1/C(=C\c2ccc(-c3cccc(C(=O)O)c3)o2)C(=O)N=C2SC=C(c3ccccc3)N12	7.05*	i	i	i	i	-14.2
CCNc1nc(NCC)nc(SCCOC(=O)c2ccccc2)n1	i	i	i	42.4*	i	20.3
COc1cccc(C(=O)N2CCN(Cc3ccccc3Br)CC2)c1	i	i	i	i	i	.
CC(C)CC(=O)NC(NC(=S)Nc1sc2c(c1C#N)CCCC2)C(Cl)(Cl)Cl (configuration not stated)	i	-4.51*	i	i	i	.
CCC1CCCCN1CCCNC(=O)c1cn(CC)c2ccc(S(=O)(=O)N3CCc4ccccc4C3)cc2c1=O (configuration not stated)	i	i	-9.02*	i	i	-17.4
COc1cccc(C(=O)Nc2cccc(-c3ccc(N4CCOCC4)nn3)c2)c1OC	i	i	-7.45*	i	i	.
CCOC(=O)C1=NN(C(=O)c2cccc(Br)c2)C(O)(C(C)(C)C)C1 (configuration not stated)	i	i	i	95.8*	i	13.6
CC(NC(=O)COC(=O)/C(=C/c1cccs1)c1cccs1)c1ccccc1 (configuration not stated)	i	i	i	i	i	5.4
O=C(Nc1ccc2nc3n(c(=O)c2c1)CCCCC3)c1cc([N+](=O)[O-])ccc1F	i	i	i	i	i	-5.6
COc1ccccc1N(CC(O)Cn1ccnc1C)S(=O)(=O)c1ccccc1 (configuration not stated)	i	i	i	i	i	-9.5
O=C(Nc1ccc(N2CCOCC2)c(Cl)c1)c1cc2ccccc2o1	i	i	-7.6*	i	i	16.9
O=C1C(Nc2ccccc2)=C(N2CCCCC2)C(=O)c2ccccc21	i	i	i	i	i	.
SMILES	MrgX1 PAM	MrgX1 antagonist	RGS4 act	MrgX1 ag	RGS4 block	Hep lipid drop
Cn1c2ccccc2c2cc(/C=N/NC(=O)c3cc(O)ccc3O)ccc21	i	i	-9.04*	i	i	8.6
CN(Cc1c(F)cccc1Cl)C(=O)CNC(=O)c1sc2ccccc2c1Cl	i	i	i	i	i	.
CCN1/C(=C/C=C/C=C/C=C/c2sc3ccccc3[n+]2CC)Sc2ccccc21	i	-5.07*	i	i	i	6.2
NC(=O)/C(=C/c1cccnc1)NC(=O)c1ccccc1	i	i	i	i	i	10.6
CCc1ccc2nc(N3C(=O)c4oc5ccccc5c(=O)c4C3c3ccc(OC)c(OC)c3)sc2c1 (configuration not stated)	i	i	i	i	i	-16.2
Cc1ccccc1-c1nc2sc3c(c2c(=O)o1)CCC3	i	i	i	i	i	-13.5
COc1ccc(-c2nsc(SCC(=O)NCC3CCCO3)n2)cc1 (configuration not stated)	i	i	i	i	i	-23.3
O=C(Cn1c(=O)c2cccn2c2cccnc21)N1CCN(c2ccc(Cl)cc2)CC1	i	i	i	i	i	-51.8
COc1ccccc1CCn1cnc2c3cc(C)ccc3n(C)c2c1=O	i	i	-7.05*	i	i	.
COc1ccc(C(c2nnnn2C(C)C)N2CCN(C(=O)c3ccco3)CC2)cc1 (configuration not stated)	i	i	i	i	i	-2.5
Cc1ccc(/C(O)=C2/C(=O)C(=O)N(c3ccccn3)C2c2ccc([N+](=O)[O-])cc2)cc1 (configuration not stated)	i	-4.82*	i	i	i	-1.9
COc1nnc(-c2ccc(C)c(S(=O)(=O)NC(C)C)c2)c2ccccc12	i	i	i	i	i	.
CCOC(=O)c1c(C)[nH]c(C(=O)N2CCCC(C(=O)c3ccccc3OC)C2)c1C (configuration not stated)	27.2*	i	i	i	i	-8.7
Cc1ccc(C(=O)NC(=S)NCC2CCCO2)cc1[N+](=O)[O-] (configuration not stated)	i	i	i	i	i	-14.7
c1ccc(Nc2ncnc3sc4c(c23)CCC4)cc1	i	i	i	i	i	.
Nc1nc(N2CCCCC2)nc2ccccc12	i	i	-7.15*	i	i	.
O=C(NNC(=S)NC1CCCCC1)c1sc2ccccc2c1Cl	i	i	i	i	i	-5.2
O=C1N=C2SCCN2/C1=C\c1ccccc1Cl	i	i	i	i	i	.
Cc1cccc(C)c1NC(=S)Nc1ccc(Cl)c(Cl)c1	i	i	i	31.9*	i	-18.7
Nc1cc(OCC(F)(F)F)cc([N+](=O)[O-])c1	i	i	i	i	i	-1.8
CCOC(=O)c1ccc(NC(=O)COC(=O)c2cccc(Oc3ccccc3)c2)cc1	i	i	i	i	i	1.4
